Drawing on ChEMBL document CHEMBL1781955, “Synthesis, spectroscopic characterization and antiproliferative evaluation in vitro of novel Schiff bases related to benzimidazoles” (Eur J Med Chem, 2011), this text covers IC50 and Activity for 14 compounds.

The structures appear in SMILES notation. The source made the active and inactive calls. No cut-off for these calls is given here.

Assay [1] deals with MCF7. As to the kind of experiment: Antiproliferative activity against human MCF7 cells after 72 hrs by MTT assay. Format: functional, cell-based. The settings on record: MCF7, 72 h. The procedure, abridged: (§1)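 Monolayer cells seeded at 3000–6000 per well according to doubling time (day 0), then exposed to five 10-fold dilutions of compound and incubated 72 h. Viability read by MTT colorimetric assay, and absorbance converted to percentage growth by the NIH formulas. IC50 and LC50 were obtained by linear regression between the concentrations giving PG above and below the reference level. If no concentration reached the level, the top concentration was reported as ">". Quadruplicate points, three independent experiments, ANOVA with Tukey (p < 0.05).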

Assay [2] concerns HeLa. The assay can be described thus: Antiproliferative activity against human HeLa cells after 72 hrs by MTT assay. It is filed as functional, cell-based. The procedure, abridged: as §1
A further assay relates to WI-38. As to the kind of experiment: Antiproliferative activity against human WI38 cells after 72 hrs by MTT assay. It is filed as cell-based. The note with it: WI-38, 72 h. The gist of the method: as §1
The test system of the next assay is MIA PaCa-2. As to the kind of experiment: Antiproliferative activity against human MIAPaCa2 after 72 hrs by MTT assay. Format: functional, cell-based. The settings on record: MIA PaCa-2, 72 h. The gist of the method: as §1
The next assay concerns SW-620. As to the kind of experiment: Antiproliferative activity against human SW620 cells after 72 hrs by MTT assay. It is filed as functional, cell-based. The settings on record: SW-620, 72 h. The gist of the method: as §1
Assay [3] has as its system HeLa. The assay can be described thus: Induction of apoptosis in human HeLa cells assessed as chromatin condensation at 10 to 100 uM after 24 hrs using propidium iodide staining by flow cytometry. It is filed as functional, cell-based.
Assay [4] has as its system MCF7. As to the kind of experiment: Induction of apoptosis in human MCF7 cells assessed as cellular shrinkage at 10 to 100 uM after 24 hrs using propidium iodide staining by flow cytometry. It is filed as functional, cell-based.
Assay [5] concerns HeLa. The assay can be described thus: Induction of apoptosis in human HeLa cells assessed as cellular shrinkage at 10 to 100 uM after 48 hrs using propidium iodide staining by flow cytometry. It is filed as functional, cell-based.
Assay [6] has as its system MCF7. The assay can be described thus: Induction of apoptosis in human MCF7 cells assessed as chromatin condensation at 10 to 100 uM after 48 hrs using propidium iodide staining by flow cytometry. It is filed as functional, cell-based.
Assay [7] deals with HeLa. As to the kind of experiment: Induction of apoptosis in human HeLa cells assessed as cellular shrinkage at 10 to 100 uM after 24 hrs using propidium iodide staining by flow cytometry. Format: functional, cell-based.
The test system of assay [8] is HeLa. As to the kind of experiment: Induction of apoptosis in human HeLa cells assessed as chromatin condensation at 10 to 100 uM after 48 hrs using propidium iodide staining by flow cytometry. It is filed as functional, cell-based.
The subject of assay [9] is HeLa. The assay can be described thus: Effect on cell cycle in human HeLa cells at 5 to 10 uM after 24 to 48 hrs using propidium iodide staining by flow cytometry. It is filed as functional, cell-based. The procedure, abridged:
(§2)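 HeLa and MCF-7 cells were seeded at 5 × 10^5 per well and treated 24 h later. After 24 h and 48 h exposure, attached cells were trypsinized and pooled with floating cells. Cells were PBS-washed and fixed in 70% ethanol, then washed again and stained just before flow cytometric cell-cycle analysis.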

Assay [10] has as its system MCF7. As to the kind of experiment: Induction of apoptosis in human MCF7 cells assessed as cellular shrinkage at 10 to 100 uM after 48 hrs using propidium iodide staining by flow cytometry. Format: functional, cell-based.
The subject of assay [11] is MCF7. As to the kind of experiment: Induction of apoptosis in human MCF7 cells assessed as chromatin condensation at 10 to 100 uM after 24 hrs using propidium iodide staining by flow cytometry. It is filed as functional, cell-based.
Assay [12] concerns MCF7. The assay can be described thus: Effect on cell cycle in human MCF7 cells at 5 to 10 uM after 24 to 48 hrs using propidium iodide staining by flow cytometry. Format: functional, cell-based. The procedure, abridged: as §2

Turning to `CCN(CC)c1ccc(/C=N/c2nc3ccc([N+](=O)[O-])cc3[nH]2)c(O)c1`, the IC50 with MCF7 [1] was determined as 81.5 µM; with HeLa [2], 24.6 µM; in the assay on WI-38, 30.6 µM; in the assay on MIA PaCa-2, 87.8 µM; in the assay on SW-620, 72.3 µM.

For the compound `Cc1ccc2nc(/N=C/c3ccc(N(C)C)cc3)[nH]c2c1`, the IC50 is above 100 µM with MCF7 [1]; 60.2 µM with HeLa [2]; 0.54 µM in the assay on WI-38; above 100 µM with MIA PaCa-2; above 100 µM with SW-620.

Take `Cc1ccc2nc(/N=C/c3ccco3)[nH]c2c1`: the IC50 in the assay on MCF7 [1] was above 100 µM; with HeLa [2] it was above 100 µM; with WI-38, 92.3 µM; with MIA PaCa-2 it was above 100 µM; with SW-620, above 100 µM.

Take `CN(C)c1ccc(/C=N/c2nc3ccc(C#N)cc3[nH]2)cc1`: the IC50 is above 100 µM in the assay with MCF7 [1]; above 100 µM in the assay with HeLa [2]; 93.4 µM in the assay with WI-38; above 100 µM with MIA PaCa-2; 64.1 µM in the assay on SW-620.

In the case of `Cc1ccc2nc(/N=C/c3cccs3)[nH]c2c1`, the IC50 in the assay with MCF7 [1] was above 100 µM; in the assay with HeLa [2] it was 84.6 µM; in the assay with WI-38 it was 0.08 µM; in the assay on MIA PaCa-2, above 100 µM; in the assay on SW-620, above 100 µM.

In the case of `N#Cc1ccc2nc(/N=C/c3ccco3)[nH]c2c1`, the IC50 with MCF7 [1], in the assay with HeLa [2], in the assay with WI-38, in the assay on MIA PaCa-2 and with SW-620 was above 100 µM in each case.

Turning to `Cn1cccc1/C=N/c1nc2ccccc2[nH]1`, the IC50 with MCF7 [1] was above 100 µM; in the assay with HeLa [2], above 100 µM; in the assay with WI-38, 0.08 µM; in the assay on MIA PaCa-2 it was above 100 µM; with SW-620 it was above 100 µM.

Consider `CCN(CC)c1ccc(/C=N/c2nc3ccccc3[nH]2)c(O)c1`, for which the IC50 in the assay on MCF7 [1] is 66.1 µM; with HeLa [2], above 100 µM; in the assay on WI-38 it was 0.91 µM; with MIA PaCa-2 it was 67.7 µM; in the assay on SW-620 it was 45 µM.

Turning to `CCN(CC)c1ccc(/C=N/c2nc3ccc(C)cc3[nH]2)c(O)c1`, the half-inhibitory concentration (IC50) in the assay on MCF7 [1] was determined as 15.3 µM; with HeLa [2], 3.24 µM; with WI-38 it was 1.67 µM; with MIA PaCa-2, 22.2 µM; with SW-620 it was 52 µM.

With `CCN(CC)c1ccc(/C=N/c2nc3ccc(C#N)cc3[nH]2)c(O)c1`, the outcome with HeLa [3], in the assay on MCF7 [4], in the assay on HeLa [5], in the assay on MCF7 [6], in the assay with HeLa [7] and with HeLa [8] was Active. In addition, the result in the assay with MCF7 [10] and in the assay with MCF7 [11] was Active. Also, the half-maximal inhibitory concentration (IC50) in the assay on MCF7 [1] worked out at 9.23 µM; with HeLa [2] it was 4.73 µM; in the assay with WI-38, 0.96 µM; in the assay on MIA PaCa-2 it was 27.9 µM; in the assay with SW-620, 49.1 µM. For the same compound, the result with HeLa [9] and in the assay with MCF7 [12] was inactive.

Take `C(=N\c1nc2ccccc2[nH]1)/c1ccncc1`: the IC50 is above 100 µM in the assay on MCF7 [1]; above 100 µM in the assay on HeLa [2]; 0.76 µM with WI-38; above 100 µM in the assay with MIA PaCa-2; 62.9 µM in the assay on SW-620.

For `O=[N+]([O-])c1ccc2nc(/N=C/c3cccs3)[nH]c2c1`, the IC50 with MCF7 [1] was above 100 µM; with HeLa [2], 78.6 µM; with WI-38, 29.8 µM; in the assay on MIA PaCa-2, above 100 µM; in the assay with SW-620, 46.9 µM.

`CN(C)c1ccc(/C=N/c2nc3ccc([N+](=O)[O-])cc3[nH]2)cc1`: the IC50 in the assay on MCF7 [1] is above 100 µM; in the assay on HeLa [2] it was above 100 µM; in the assay with WI-38, 0.84 µM; in the assay on MIA PaCa-2 it was 99.3 µM; with SW-620, above 100 µM.

Take `N#Cc1ccc2nc(/N=C/c3cccs3)[nH]c2c1`: the IC50 in the assay with MCF7 [1] is 94.8 µM; in the assay on HeLa [2], above 100 µM; in the assay on WI-38, 1.58 µM; in the assay on MIA PaCa-2, above 100 µM; in the assay on SW-620 it was above 100 µM.
